In PubChem BioAssay:
Active and inactive are the calls of the source.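 The calls were made as follows, unless noted: active = inhibition above 20% together with a positive visual image hit; inconclusive = visual image hit but inhibition not above 20%; inactive = no visual image hit.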

Assays:
[1] = inhibitors of TNFa-induced NFkB p65 translocation, primary screen, imaging, HUVEC, MLSMR starter and 10KST1 sets (AID 438); settings: HUVEC TNFa-induced p65 nuclear translocation; cell count: measured here: nuclei count (cytotoxicity indicator), at 2.08 µM; inhibition: at 2 µM, stronger effect = higher value, 0% TNFa-plus-vehicle, 100% no-TNFa wells;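 also: compound added about 3h40 before a 20 min TNFalpha stimulation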;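 as to inhibition: signal is the nuclear over cytoplasmic p65 intensity ratio per well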
[2] = endothelial E-selectin expression blockers – imaging, HUVEC, immunofluorescence, MLSMR starter and 10KST1 sets, primary screen (AID 487;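 active = visually confirmed hit in the image check and inhibition above 20%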;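 as to inhibition: signal is fraction of cell area covered by stained E-selectin grains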;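 as to nuclei count: 100% = median nuclei count of all wells on the same plate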); settings: HUVEC TNFalpha-induced E-selectin immunofluorescence imaging, at 2 µM; inhibition: stronger effect = higher value; nuclei count: measured here: cell number, toxicity
[3] = Primary imaging screen for DUSP6 inhibitors that restore phospho-Erk in transfected HeLa cells, chemical complementation (AID 609;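 active = compounds giving at least 50% inhibition in the cell-based MKP-3 phosphatase rescue imaging test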;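 as to inhibition: phospho-Erk level distribution per well compared with pooled transfected vehicle control wells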); settings: HeLa MKP-3 transfected, phospho-Erk imaging KS statistic, at 10 µM, cells stimulated with TPA for 15 min
[4] = target: Dual specificity protein phosphatase 6 (Homo sapiens) (UniProt Q16828); experiment: as above; settings: HeLa MKP-3 transfected, phospho-Erk imaging KS statistic; at 10 µM; stronger effect = higher value; cells stimulated with TPA for 15 min
[5] = target: Voltage-gated potassium channel subunit beta-2 (Rattus norvegicus) (UniProt P62483); experiment: inhibitors of rat Kvbeta2 reductase activity – biochemical, NADPH fluorescence, primary screen (AID 622;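 active = fluorescence slope higher than the sample average by over 3 SD, cut at about -0.22 in these data, passing the limit was not always enough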;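 also: slope of raw intensity against log time taken from 70 to 1610 s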); settings: recombinant KvBeta, 4-cyanobenzaldehyde reduction, at 10 µM, stronger effect = higher value
[6] = target: Voltage-gated potassium channel subunit beta-2 (Rattus norvegicus) (UniProt P62483); experiment: enhancers of rat Kvbeta2 NADPH turnover – biochemical, NADPH fluorescence, primary screen (AID 623;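 active = NADPH fluorescence slope more negative than the mean of all samples by about 3 SD, 99.7% confidence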;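 also: fluorescence intensity change per second fitted from 20 to 320 s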); settings: Recombinant KvBeta, NADPH fluorescence decrease slope, 10 min; at 10 µM; stronger effect = lower value
[7] = target: Alpha-2C adrenergic receptor (Homo sapiens) (UniProt P18825); experiment: compounds altering alpha2C-coupled GIRK flux – cell-based, HEK293 alpha2C/GIRK1/2, thallium flux, primary screen (AID 624;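 active = fluorescence slope after compound addition differing from the mean of all screened samples at 99.7% confidence, in either direction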;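 also: slope of fluorescence ratio to pre-addition baseline per second over 15 to 24 s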); settings: thallium flux BTC fluorescence, at 10 µM, actives lie on both sides
[8] = inhibitors of larval lipid processing in zebrafish, primary screen, whole organism, PED6 fluorescence, gall bladder and intestine (AID 686;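 active = a full or partial loss of lipid-probe fluorescence in the fish gall bladder, intestine or both, judged by eye; inactive = no fluorescence loss, or compound toxic to the fish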;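 also: larvae 5 to 7 days old with five fish per well; signal comes from phospholipase A2 cleavage of quenched PED6 carried via bile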); settings: Zebrafish larvae PED6 lipid processing, fluorescence scoring; screened at 20 µM (by protocol)
How it was run: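 Incubation: overnight exposure of larvae to compound plus PED6 / Test system: live zebrafish larvae aged 5-7 days, whole organism / Amount: 5 larvae per well / Read-out basis: visual per-well fluorescence inhibition score / Signal: visual fluorescence microscopy scoring of gall bladder, gut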

[9] = loss of swimming-algae plug formation – whole organism, Chlamydomonas reinhardtii, WT vs cilia-less mutant, absorbance, 96-well, primary screen (AID 463189;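 active = inhibition at or above 50% relative to wild type and mutant plate controls; inactive = inhibition below 50%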;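 also: 0% = wild type cc124 cells in DMSO and 100% = ciliumless bld1 mutant cells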); settings: Chlamydomonas reinhardtii gravitaxis, OD600 absorbance, 2 days; at 10 µM; stronger effect = higher value
[10] = measured here: cell density z-score
[11] = measured here: nuclear c-Myc green intensity z-score
[12] = measured here: nuclear pErk red intensity z-score, stronger effect = higher value

Voltage-gated potassium channel subunit beta-2 (Rattus norvegicus), sequence (P62483 whole entry, looked up): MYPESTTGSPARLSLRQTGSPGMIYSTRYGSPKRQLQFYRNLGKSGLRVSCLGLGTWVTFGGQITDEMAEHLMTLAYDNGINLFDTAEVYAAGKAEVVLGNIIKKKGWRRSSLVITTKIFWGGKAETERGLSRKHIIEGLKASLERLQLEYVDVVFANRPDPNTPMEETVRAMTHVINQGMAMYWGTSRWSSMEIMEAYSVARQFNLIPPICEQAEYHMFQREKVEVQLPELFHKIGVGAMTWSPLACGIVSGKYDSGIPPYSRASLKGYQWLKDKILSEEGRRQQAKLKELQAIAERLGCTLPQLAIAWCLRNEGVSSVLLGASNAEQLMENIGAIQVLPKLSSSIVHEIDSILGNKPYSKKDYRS
Dual specificity protein phosphatase 6 (Homo sapiens), sequence (Q16828 whole entry, looked up): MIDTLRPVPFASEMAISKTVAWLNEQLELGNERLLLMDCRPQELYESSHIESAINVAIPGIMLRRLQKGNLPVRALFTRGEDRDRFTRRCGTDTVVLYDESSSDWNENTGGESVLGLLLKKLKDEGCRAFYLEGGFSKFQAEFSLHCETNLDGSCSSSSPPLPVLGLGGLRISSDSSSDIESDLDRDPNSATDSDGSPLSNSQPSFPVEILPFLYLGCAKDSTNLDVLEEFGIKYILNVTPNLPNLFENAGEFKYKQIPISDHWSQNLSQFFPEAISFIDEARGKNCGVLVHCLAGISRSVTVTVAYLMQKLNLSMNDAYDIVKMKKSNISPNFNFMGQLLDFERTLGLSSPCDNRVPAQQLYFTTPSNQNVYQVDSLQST
Alpha-2C adrenergic receptor (Homo sapiens), sequence (P18825 whole entry, looked up): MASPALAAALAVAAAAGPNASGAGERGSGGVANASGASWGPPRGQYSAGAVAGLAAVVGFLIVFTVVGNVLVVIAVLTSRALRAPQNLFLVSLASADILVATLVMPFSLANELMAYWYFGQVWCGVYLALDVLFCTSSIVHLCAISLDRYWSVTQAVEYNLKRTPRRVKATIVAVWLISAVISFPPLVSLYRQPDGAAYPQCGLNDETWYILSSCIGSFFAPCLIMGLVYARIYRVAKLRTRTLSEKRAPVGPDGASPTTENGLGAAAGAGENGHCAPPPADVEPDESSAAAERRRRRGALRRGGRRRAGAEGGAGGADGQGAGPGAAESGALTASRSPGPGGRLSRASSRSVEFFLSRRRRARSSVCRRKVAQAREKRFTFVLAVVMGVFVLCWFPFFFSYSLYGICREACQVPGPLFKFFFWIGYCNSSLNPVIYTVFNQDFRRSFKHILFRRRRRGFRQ

SMILES	cell count [1]	inhibition [1]	inhibition [2]	nuclei count [2]	z-score [3, 10]	z-score [3, 11]	z-score [3, 12]	inhibition [4]	fluorescence slope [5]	NADPH fluorescence slope [6]	slope [7]	outcome [8]	inhibition [9]
CN1C(=O)N(c2ccccc2)C(Nc2nncs2)C1(C)C (stereo unspecified)	438	3.5% (inactive)	-58.9% (inactive)	167%	-0.342	0.524	0.181	-2.29% (inactive)	-0.341 (inactive)	-2.5e-05 (inactive)	0.00481 (inactive)	inactive	1.2% (inactive)
O=C(O)CC(C(=O)OCC1CCCO1)N1CCOCC1 (stereo unspecified)	526	-5.8% (inactive)	-141% (inactive)	145%	0.582	-0.928	-1.26	10.5% (inactive)	-0.518 (inactive)	-4.1e-05 (inactive)	0.00538 (inactive)	inactive	-1.05% (inactive)
Cc1sccc1C1C(C#N)=C(N)SC(N)=C1C#N	693	-19.1% (inactive)	-22.1% (inactive)	167%	0.12	-0.636	1.06	16% (inactive)	-0.345 (inactive)	-2.2e-05 (inactive)	0.00967 (inactive)	inactive	-2.96% (inactive)
COc1ccc(OC)c(C2/C(=C(/O)c3cnn(-c4ccccc4)c3C)C(=O)C(=O)N2CCN(C)C)c1 (stereo unspecified)	452	1.9% (inactive)	8.9% (inactive)	86.9%	-1.51	0.604	-0.829	-1.75% (inactive)	-0.47 (inactive)	-9.5e-06 (inactive)	0.00657 (inactive)	inactive	12% (inactive)
Cc1oc2cc(O)cc(C)c2c(=O)c1-c1cnn(-c2ccccc2)c1	578	-1.3% (inactive)	-189% (inactive)	149%	0.4	1.63	0.0441	15.9% (inactive)	-0.509 (inactive)	-5.7e-05 (inactive)	0.00468 (inactive)	inactive	20.5% (inactive)
CC(=O)Oc1ccccc1C1OC(=O)c2ccccc2N1C(C)=O (stereo unspecified)	435	-26.4% (inactive)	-136% (inactive)	171%	-0.279	-1.25	-0.306	17.7% (inactive)	-0.274 (inactive)	9.9e-06 (inactive)	0.00513 (inactive)	inactive	23.1% (inactive)
CC(C)NC(=O)N1CCOCCOCCN(C(=O)NC(C)C)CCOCCOCC1	513	-16.8% (inactive)	-142% (inactive)	144%	2.53	-2.34	-0.54	13.9% (inactive)	-0.538 (inactive)	-6.1e-05 (inactive)	0.00725 (inactive)	inactive	11.9% (inactive)
Cc1c(OCc2ccccc2)c(=O)ccn1Cc1ccccc1	560	-7.9% (inactive)	-27.8% (inactive)	226%	0.907	-0.745	-0.326	-2.91% (inactive)	-0.379 (inactive)	-2.4e-05 (inactive)	0.00471 (inactive)	inactive	-5.81% (inactive)
CC(=O)NC1(C(F)(F)F)C(=O)Nc2c1c(=O)n(C)c(=O)n2C (stereo unspecified)	480	-4.5% (inactive)	-139% (inactive)	144%	0.582	-0.0109	-0.0908	1.6e-07% (inactive)	-0.529 (inactive)	-4.1e-05 (inactive)	0.00477 (inactive)	inactive	2.3% (inactive)
CCOC(=O)c1c(N)sc2c1CCC1C(=O)N(C3CCCCC3)C(=O)C21 (stereo unspecified)	593	-15.5% (inactive)	-59.6% (inactive)	170%	-0.619	-0.159	0.799	-11% (inactive)	-0.362 (inactive)	-3.1e-06 (inactive)	0.0048 (inactive)	inactive	-3.12% (inactive)
CCOC(=O)CCCCC(=O)NC(CO)C(=O)NC (stereo unspecified)	573	-3.8% (inactive)	-97.8% (inactive)	204%	-1.05	1.41	-0.705	22.1% (inactive)	-0.374 (inactive)	-2.1e-05 (inactive)	0.00506 (inactive)	inactive	-2.9% (inactive)
CCOC(=O)CC1=NC(=O)CS1	636	-20.6% (inactive)	-40.7% (inactive)	179%	-0.153	-1.04	1.51	-5.62% (inactive)	-0.455 (inactive)	-5.7e-05 (inactive)	0.00579 (inactive)	inactive	11.6% (inactive)
O=C1CC(c2ccco2)CC(O)=C1C=Nc1cc(Cl)ccc1O (stereo unspecified)	416	-17% (inactive)	-77.9% (inactive)	152%	-1.18	-0.564	1.32	1.04% (inactive)	-0.386 (inactive)	-5.2e-05 (inactive)	0.00522 (inactive)	inactive	17.7% (inactive)
Cc1ccc(CC2CC(=O)N(c3ccc4c(c3)OCCO4)C2=O)cc1 (stereo unspecified)	482	-11% (inactive)	-17.8% (inactive)	129%	1.49	-1.24	0.443	15.1% (inactive)	-0.513 (inactive)	-0.000111 (inactive)	0.00446 (inactive)	inactive	25.7% (inactive)
COc1cccc(/C(O)=C2/C(=O)C(=O)N(CCCN(C)C)C2c2cccc(Cl)c2)c1 (stereo unspecified)	339	-13.6% (inactive)	-326% (inactive)	182%	0.0823	-0.754	0.354	11.3% (inactive)	-0.436 (inactive)	-5.7e-05 (inactive)	0.00508 (inactive)	inactive	1.66% (inactive)
CC(C)(C)C1=Nn2c(nnc2-c2ccccn2)SC1	537	-5.5% (inactive)	-200% (inactive)	165%	1.25	0.795	-0.0968	-2.47% (inactive)	-0.417 (inactive)	-0.000136 (inactive)	0.00561 (inactive)	inactive	-9.77% (inactive)
C=CCn1c(SCC(=O)OC)nc2sc3c(c2c1=O)CCN(C)C3	489	5.2% (inactive)	-55.9% (inactive)	177%	0.349	0.211	-0.762	1.48% (inactive)	-0.234 (inactive)	-1.8e-05 (inactive)	0.00333 (inactive)	inactive	-3.61% (inactive)
CCOc1cccc(-c2nnc3sc(-c4ccc(C)cc4)nn23)c1	588	-12% (inactive)	-113% (inactive)	166%	0.29	-1.67	0.863	-9.66% (inactive)	-0.458 (inactive)	-0.000137 (inactive)	0.00552 (inactive)	inactive	-1.49% (inactive)
C=C1c2cc(OC)ccc2NC(=O)N1CC	611	0.3% (inactive)	-36.5% (inactive)	127%	0.269	0.973	-0.0863	-4.7% (inactive)	-0.452 (inactive)	-0.0002 (inactive)	0.00447 (inactive)	inactive	5.59% (inactive)
Cc1ccc(C2/C(=C(\O)c3cnn(-c4ccccc4)c3C)C(=O)C(=O)N2CCN(C)C)o1 (stereo unspecified)	488	4.7% (inactive)	-57.2% (inactive)	108%	-0.998	2.35	1.95	5.26% (inactive)	-0.583 (inactive)	-3.5e-05 (inactive)	0.00573 (inactive)	inactive	-22.8% (inactive)
Cn1c(OCc2ccco2)nc2c1c(=O)n(Cc1ccc(Cl)c(Cl)c1)c(=O)n2C	642	-4.4% (inactive)	12.6% (inactive)	136%	1.05	0.078	-0.436	0.671% (inactive)	-0.521 (inactive)	-4.1e-05 (inactive)	0.00511 (inactive)	inactive	-1.38% (inactive)
COc1ccc(N2C(=O)CN=C2Nc2nc(C)cc(C)n2)cc1	570	-16.6% (inactive)	-179% (inactive)	144%	1.15	-0.727	0.0405	1.98% (inactive)	-0.509 (inactive)	-6.2e-05 (inactive)	0.00444 (inactive)	inactive	0.296% (inactive)
COc1ccc(/C(O)=C2/C(=O)C(=O)N(CCN3CCOCC3)C2c2ccccn2)cc1 (stereo unspecified)	316	-13.6% (inactive)	25.6% (inactive)	75.8%	-1.25	0.879	1.18	-7.79% (inactive)	-0.44 (inactive)	-1.3e-05 (inactive)	0.00633 (inactive)	inactive	25.9% (inactive)
C#CCSC1=C(C#N)C(c2cccs2)C(C(=O)OCC)=C(C)N1 (stereo unspecified)	674	-1.7% (inactive)	-59.4% (inactive)	167%	-0.719	0.591	0.242	-7.28% (inactive)	-0.417 (inactive)	4.3e-06 (inactive)	0.00405 (inactive)	inactive	-6.51% (inactive)
CCCOc1ccc(C2NC(=O)NC2=O)cc1 (stereo unspecified)	614	-8% (inactive)	-260% (inactive)	113%	-0.563	1.62	0.505	-0.159% (inactive)	-0.511 (inactive)	-7.1e-05 (inactive)	0.00583 (inactive)	inactive	-17% (inactive)
Cc1nn(-c2ccccc2)c2c1C(c1ccc(F)cc1F)C(C#N)=C(N)O2 (stereo unspecified)	611	-19.6% (inactive)	17.2% (inactive)	184%	0.29	-0.619	0.392	19.1% (inactive)	-0.41 (inactive)	-2.3e-05 (inactive)	0.00636 (inactive)	inactive	18.8% (inactive)
COc1cc(-n2c3nc4ccccc4nc3c3c(=O)n(Cc4ccco4)cnc32)cc(OC)c1OC	308	-15.2% (inactive)	-111% (inactive)	168%	-1.73	0.447	0.876	-3.5% (inactive)	-0.417 (inactive)	-0.000139 (inactive)	0.00442 (inactive)	inactive	3.2% (inactive)
